Read-outs that look alike come from different tables or passages of the source.
What was measured:
FGFR1 = FGFR1 (Homo sapiens, UniProt P11362); test: Recombinant kinase 33P-ATP activity assay; format: biochemical
Difi cells = test: Caspase 3/7 activity assay; format: cell-based, human; details: 24 hours treatment, compared with Cetuximab
Summary of the method: (§1)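 Cells grown in DMEM with 10% FBS and penicillin/streptomycin at 37°C, 5% CO2, then seeded at 1×10^4 per well. […] Caspase 3/7 read by caspase-Glo, normalized to each line's untreated control (=1); mean of 6 wells ± standard deviation.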

C6 cells [1] = test: Cell growth inhibition; format: cell-based, rat; details: through apoptosis
c-Src = c-Src (Homo sapiens, UniProt P12931); test: Recombinant kinase 33P-ATP activity assay; format: biochemical
c-Src, sequence (P12931 whole entry): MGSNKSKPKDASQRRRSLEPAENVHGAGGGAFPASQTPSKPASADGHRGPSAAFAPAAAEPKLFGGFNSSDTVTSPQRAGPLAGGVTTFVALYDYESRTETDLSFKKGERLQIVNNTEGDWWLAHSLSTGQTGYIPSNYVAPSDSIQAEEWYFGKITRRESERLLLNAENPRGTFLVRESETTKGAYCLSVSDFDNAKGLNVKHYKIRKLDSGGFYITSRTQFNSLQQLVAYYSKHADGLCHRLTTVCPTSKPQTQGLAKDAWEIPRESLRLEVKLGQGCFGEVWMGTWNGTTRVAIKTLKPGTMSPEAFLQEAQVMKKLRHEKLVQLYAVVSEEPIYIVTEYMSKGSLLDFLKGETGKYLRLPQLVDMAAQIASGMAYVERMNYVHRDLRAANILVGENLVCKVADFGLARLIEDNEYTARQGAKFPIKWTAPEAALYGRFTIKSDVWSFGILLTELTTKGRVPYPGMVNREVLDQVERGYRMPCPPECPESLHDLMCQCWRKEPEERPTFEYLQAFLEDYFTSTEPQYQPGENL

HEK293 cells [2] = test: Caspase 3/7 activity assay; format: cell-based, human; details: 24 hours treatment, 0.2, 1 and 5μM
Summary of the method: as §1

colon and glioma cells = test: FACS analysis of cell cycle distribution; format: cell-based; details: all the cell lines, low concentrations, 48 hours
Summary of the method: (§2)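 Cells treated with test compound at several concentrations for 48 h. 1×10^6 cells trypsinized, washed in PBS and resuspended in 1% BSA/PBS. Fixed in 3 volumes of −20 °C ethanol for ≥1 h, washed twice, then stained ≥3 h at 4 °C at ~1×10^6 cells/ml in PI (50μg/ml), RNase A (0.5μg/ml) and 3.8mM sodium citrate. Flow cytometry, excitation 535nm, emission 617nm, ≥10,000 cells/sample.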

[3] = system: GPCR pathway genes in C6, HCT116, DLD1 and Difi cells; test: GPCR signaling pathway profiling by real-time PCR; format: cell-based; details: 5μM, 48 hours, all 4 cell lines
Summary of the method: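 Total RNA taken from C6, DLD1, HCT116 and Difi cells treated with or without 5μM test compound for 48 h, then reverse transcribed. DLD1 cDNA screened on an 82-gene human GPCR-pathway qPCR array, with control and treated expression compared by subtraction. Hits confirmed in C6 and the three colon lines by SYBR Green real-time PCR with primers in different coding regions.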

FGFR2 = FGFR2 (Homo sapiens, UniProt P21802); test: Recombinant kinase 33P-ATP activity assay; format: biochemical
C6 cells [4] = test: Caspase 3/7 activity assay; format: cell-based, rat; details: 24 hours treatment, any of the tested concentrations
HCT116 cells [5] = test: Western blot of signaling proteins; format: cell-based, human; details: 48 hours, different concentrations
HEK293 cells [6] = test: Western blot of signaling proteins; format: cell-based, human; details: 48 hours
Summary of the method: (§3)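 Cells exposed to indicated concentrations of test compound for 48 h. Harvested by trypsin/EDTA, lysed 15 min on ice in M-PER with protease inhibitors (10^7 cells/ml), cleared at 17000rpm for 30 min. Protein measured by Bradford; 30μg resolved by SDS-PAGE onto PVDF. Blocked in 5% milk/TBST; primary antibodies overnight at 4°C, HRP secondaries 1 h at room temperature; ECL detection with β-tubulin loading control.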

HCT116 cells [7] = test: Caspase 3/7 activity assay; format: cell-based, human; details: 24 hours treatment, up to 5μM
Summary of the method: as §1

PDGFRa = PDGFRa (Homo sapiens, UniProt P16234); test: Recombinant kinase 33P-ATP activity assay; format: biochemical
PDGFrb = PDGFrb (Homo sapiens, UniProt P09619); test: Recombinant kinase 33P-ATP activity assay; format: biochemical
DLD1 cells [8] = test: Western blot of signaling proteins; format: cell-based, human; details: 48 hours, different concentrations
CDK2/cyclin A = CDK2/cyclin A (Homo sapiens, UniProt P24941); test: Recombinant kinase 33P-ATP activity assay; format: biochemical
FLT1/VEGFR1 = FLT1/VEGFR1 (Homo sapiens, UniProt P17948); test: Recombinant kinase 33P-ATP activity assay; format: biochemical
FLT1/VEGFR1, sequence (P17948 27-1338): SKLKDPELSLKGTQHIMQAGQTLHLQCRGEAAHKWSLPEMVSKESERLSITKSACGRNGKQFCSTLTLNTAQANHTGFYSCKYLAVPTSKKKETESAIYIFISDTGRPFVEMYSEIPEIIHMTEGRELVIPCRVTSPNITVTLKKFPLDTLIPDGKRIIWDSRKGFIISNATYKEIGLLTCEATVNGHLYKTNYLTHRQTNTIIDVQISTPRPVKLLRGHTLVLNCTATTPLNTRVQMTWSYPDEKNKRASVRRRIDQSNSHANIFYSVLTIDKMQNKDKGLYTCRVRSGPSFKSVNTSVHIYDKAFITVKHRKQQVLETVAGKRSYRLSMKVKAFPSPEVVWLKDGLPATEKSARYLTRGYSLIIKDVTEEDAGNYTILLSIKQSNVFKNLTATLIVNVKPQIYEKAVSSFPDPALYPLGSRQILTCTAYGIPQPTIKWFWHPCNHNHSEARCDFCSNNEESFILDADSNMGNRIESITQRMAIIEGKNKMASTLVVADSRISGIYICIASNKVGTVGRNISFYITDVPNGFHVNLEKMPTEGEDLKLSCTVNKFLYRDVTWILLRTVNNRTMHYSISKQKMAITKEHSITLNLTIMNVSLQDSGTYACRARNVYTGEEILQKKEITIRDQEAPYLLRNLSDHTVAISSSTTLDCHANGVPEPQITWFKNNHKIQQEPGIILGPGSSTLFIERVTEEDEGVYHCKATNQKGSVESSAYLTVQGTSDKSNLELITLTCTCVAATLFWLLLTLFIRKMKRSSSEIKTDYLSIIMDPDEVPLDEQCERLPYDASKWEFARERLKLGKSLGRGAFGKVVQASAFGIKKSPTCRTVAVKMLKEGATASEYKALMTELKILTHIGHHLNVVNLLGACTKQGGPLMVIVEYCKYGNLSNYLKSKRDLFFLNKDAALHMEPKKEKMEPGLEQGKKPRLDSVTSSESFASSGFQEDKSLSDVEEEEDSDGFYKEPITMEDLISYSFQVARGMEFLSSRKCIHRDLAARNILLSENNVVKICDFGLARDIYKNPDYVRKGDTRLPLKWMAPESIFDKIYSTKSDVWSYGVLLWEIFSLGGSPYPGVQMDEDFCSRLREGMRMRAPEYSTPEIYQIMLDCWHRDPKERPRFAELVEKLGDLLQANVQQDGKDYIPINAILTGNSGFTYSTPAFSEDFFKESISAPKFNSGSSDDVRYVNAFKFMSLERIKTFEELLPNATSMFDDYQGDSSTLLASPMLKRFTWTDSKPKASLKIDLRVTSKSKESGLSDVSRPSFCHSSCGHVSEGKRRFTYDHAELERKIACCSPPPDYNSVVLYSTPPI

ERBB2/HER2 = ERBB2/HER2 (Homo sapiens, UniProt P04626); test: Recombinant kinase 33P-ATP activity assay; format: biochemical
ERBB2/HER2, sequence (P04626 23-1255): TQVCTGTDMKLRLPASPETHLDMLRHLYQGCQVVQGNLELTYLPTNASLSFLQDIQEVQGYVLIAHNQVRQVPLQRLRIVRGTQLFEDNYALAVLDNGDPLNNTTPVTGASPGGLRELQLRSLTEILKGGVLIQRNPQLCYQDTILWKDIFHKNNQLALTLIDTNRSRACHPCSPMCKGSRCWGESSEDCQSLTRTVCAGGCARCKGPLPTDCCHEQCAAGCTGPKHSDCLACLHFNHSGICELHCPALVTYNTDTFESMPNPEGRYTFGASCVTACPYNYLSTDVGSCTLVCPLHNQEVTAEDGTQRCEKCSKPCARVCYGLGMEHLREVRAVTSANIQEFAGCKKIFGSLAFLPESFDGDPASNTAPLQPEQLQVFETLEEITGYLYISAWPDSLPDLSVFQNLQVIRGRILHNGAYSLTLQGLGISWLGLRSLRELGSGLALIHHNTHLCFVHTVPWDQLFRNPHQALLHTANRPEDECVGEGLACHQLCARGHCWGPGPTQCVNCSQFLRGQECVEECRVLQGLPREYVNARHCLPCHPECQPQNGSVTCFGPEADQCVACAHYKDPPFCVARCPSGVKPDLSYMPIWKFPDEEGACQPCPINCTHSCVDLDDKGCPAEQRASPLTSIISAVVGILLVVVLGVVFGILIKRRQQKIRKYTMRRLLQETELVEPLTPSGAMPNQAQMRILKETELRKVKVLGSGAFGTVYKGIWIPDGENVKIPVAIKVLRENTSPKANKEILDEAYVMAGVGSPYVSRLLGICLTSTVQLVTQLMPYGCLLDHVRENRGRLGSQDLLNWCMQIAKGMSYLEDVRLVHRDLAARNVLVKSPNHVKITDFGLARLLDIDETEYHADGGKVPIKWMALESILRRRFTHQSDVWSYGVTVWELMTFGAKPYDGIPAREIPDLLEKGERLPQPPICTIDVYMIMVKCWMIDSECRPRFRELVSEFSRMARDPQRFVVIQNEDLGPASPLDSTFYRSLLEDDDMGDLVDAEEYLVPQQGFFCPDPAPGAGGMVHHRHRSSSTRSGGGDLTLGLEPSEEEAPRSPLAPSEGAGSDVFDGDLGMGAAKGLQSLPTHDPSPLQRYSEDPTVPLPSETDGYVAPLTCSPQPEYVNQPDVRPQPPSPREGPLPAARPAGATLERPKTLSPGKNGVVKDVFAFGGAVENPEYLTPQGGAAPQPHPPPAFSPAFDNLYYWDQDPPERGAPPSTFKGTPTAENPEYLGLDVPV

KDR/VEGFR2 = KDR/VEGFR2 (Homo sapiens, UniProt P35968); test: Recombinant kinase 33P-ATP activity assay; format: biochemical
DLD1 cells [9] = test: Caspase 3/7 activity assay; format: cell-based, human; details: 24 hours treatment, 0.2, 1 and 5μM
Summary of the method: as §1

HEK293 cells [10] = test: FACS analysis of cell cycle distribution; format: cell-based, human; details: 48 hours
Summary of the method: as §2

EGFr = EGFr (Homo sapiens, UniProt P00533); test: Recombinant kinase 33P-ATP activity assay; format: biochemical
EGFr, sequence (P00533 25-1210): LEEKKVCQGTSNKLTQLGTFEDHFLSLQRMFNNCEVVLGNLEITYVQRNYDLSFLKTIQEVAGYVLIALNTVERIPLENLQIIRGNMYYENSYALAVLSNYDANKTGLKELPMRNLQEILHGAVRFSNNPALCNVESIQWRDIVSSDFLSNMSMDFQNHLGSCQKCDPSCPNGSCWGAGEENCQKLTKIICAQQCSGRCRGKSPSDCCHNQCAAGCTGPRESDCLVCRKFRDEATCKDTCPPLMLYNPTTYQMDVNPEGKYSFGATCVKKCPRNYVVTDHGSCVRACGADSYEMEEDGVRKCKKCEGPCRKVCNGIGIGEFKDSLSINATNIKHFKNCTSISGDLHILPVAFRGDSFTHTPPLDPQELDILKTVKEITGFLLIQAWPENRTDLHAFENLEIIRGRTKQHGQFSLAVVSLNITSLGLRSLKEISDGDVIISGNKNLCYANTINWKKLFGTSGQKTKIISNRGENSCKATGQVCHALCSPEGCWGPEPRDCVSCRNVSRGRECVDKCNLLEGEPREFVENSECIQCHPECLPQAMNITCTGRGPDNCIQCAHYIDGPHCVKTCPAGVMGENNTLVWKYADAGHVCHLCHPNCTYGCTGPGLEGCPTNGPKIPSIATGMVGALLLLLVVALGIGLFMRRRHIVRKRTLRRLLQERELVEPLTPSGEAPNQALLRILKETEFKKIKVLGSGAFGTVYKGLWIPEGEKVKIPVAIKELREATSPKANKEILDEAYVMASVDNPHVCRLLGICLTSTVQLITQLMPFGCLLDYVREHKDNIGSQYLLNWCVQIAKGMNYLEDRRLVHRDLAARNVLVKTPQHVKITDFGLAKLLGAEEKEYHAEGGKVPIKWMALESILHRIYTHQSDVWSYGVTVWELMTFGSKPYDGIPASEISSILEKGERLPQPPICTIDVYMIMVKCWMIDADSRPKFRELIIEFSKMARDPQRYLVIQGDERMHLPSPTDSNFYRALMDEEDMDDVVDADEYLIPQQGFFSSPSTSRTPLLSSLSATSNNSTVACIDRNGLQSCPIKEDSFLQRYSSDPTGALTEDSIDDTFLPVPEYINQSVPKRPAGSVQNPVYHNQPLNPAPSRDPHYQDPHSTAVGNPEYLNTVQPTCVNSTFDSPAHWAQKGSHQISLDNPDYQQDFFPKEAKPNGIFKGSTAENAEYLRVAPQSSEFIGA

C6 cells [11] = test: Western blot of signaling proteins; format: cell-based, rat; details: 48 hours
Summary of the method: as §3

DLD1 cells [12] = test: Cell growth inhibition; format: cell-based, human; details: through apoptosis; more effective toward DLD1 cells
[13] = read-out: % Enzyme Activity (Relative to DMSO Controls – 100%) Data 1
[14] = read-out: % Enzyme Activity (Relative to DMSO Controls – 100%) Data 2

FGFR1, sequence (P11362 22-822): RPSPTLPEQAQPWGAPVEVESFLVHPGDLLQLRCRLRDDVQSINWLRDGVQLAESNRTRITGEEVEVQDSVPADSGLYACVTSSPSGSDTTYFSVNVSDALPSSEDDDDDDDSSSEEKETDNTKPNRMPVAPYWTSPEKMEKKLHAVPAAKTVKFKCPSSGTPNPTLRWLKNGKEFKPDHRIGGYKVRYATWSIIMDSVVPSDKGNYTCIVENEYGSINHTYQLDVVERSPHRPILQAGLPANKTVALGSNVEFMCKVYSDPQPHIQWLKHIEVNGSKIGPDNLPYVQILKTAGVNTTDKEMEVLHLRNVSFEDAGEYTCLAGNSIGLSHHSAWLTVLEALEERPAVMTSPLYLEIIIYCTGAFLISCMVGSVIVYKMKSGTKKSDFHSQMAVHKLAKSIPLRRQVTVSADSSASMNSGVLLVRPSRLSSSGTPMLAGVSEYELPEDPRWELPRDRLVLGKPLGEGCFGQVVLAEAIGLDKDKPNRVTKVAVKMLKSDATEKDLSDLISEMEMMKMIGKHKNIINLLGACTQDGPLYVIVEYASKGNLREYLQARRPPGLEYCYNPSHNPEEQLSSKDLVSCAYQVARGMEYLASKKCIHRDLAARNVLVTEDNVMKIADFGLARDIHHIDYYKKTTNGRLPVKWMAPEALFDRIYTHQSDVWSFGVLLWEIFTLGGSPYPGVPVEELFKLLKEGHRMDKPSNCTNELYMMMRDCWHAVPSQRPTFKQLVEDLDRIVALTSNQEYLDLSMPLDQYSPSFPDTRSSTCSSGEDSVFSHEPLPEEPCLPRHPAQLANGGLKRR

- remaining activity at 1 µM (FGFR1; [13]): 107%
- remaining activity at 1 µM (FGFR1; [14]): 104%
- remaining activity at 1 µM (c-Src; [13]): 99.2%
- remaining activity at 1 µM (c-Src; [14]): 99%
- remaining activity at 1 µM (FGFR2; [13]): 96.1%
- remaining activity at 1 µM (FGFR2; [14]): 94.9%
- remaining activity at 1 µM (PDGFRa; [13]): 96.3%
- remaining activity at 1 µM (PDGFRa; [14]): 96.2%
- remaining activity at 1 µM (PDGFrb; [13]): 100%
- remaining activity at 1 µM (PDGFrb; [14]): 99.9%
- inhibition on CDK2 (CDK2/cyclin A; 1μM): 6%
- remaining activity at 1 µM (CDK2/cyclin A; [13]): 94.4%
- remaining activity at 1 µM (CDK2/cyclin A; [14]): 94.2%
- inhibition at 1 µM (CDK2/cyclin A; read-out: inhibition on CDK2, 1μM): 5 to 6%
- remaining activity at 1 µM (FLT1/VEGFR1; [13]): 100%
- remaining activity at 1 µM (FLT1/VEGFR1; [14]): 99.8%
- remaining activity at 1 µM (ERBB2/HER2; [13]): 99.3%
- remaining activity at 1 µM (ERBB2/HER2; [14]): 98.2%
- remaining activity at 1 µM (KDR/VEGFR2; [13]): 98.3%
- remaining activity at 1 µM (KDR/VEGFR2; [14]): 98%
- effects on EGFr kinase activity (EGFr; 1μM): minimal effects
- remaining activity at 1 µM (EGFr; [13]): 99.1%
- remaining activity at 1 µM (EGFr; [14]): 97.8%
SMILES: CCn1c2ccccc2c2cc(N/N=C3/C(=O)NN=C3C)ccc21 [VUGX01, (4E)-4-[2-(9-ethyl-9H-carbazol-3-yl)hydrazin-1-ylidene]-3-methyl-4,5-dihydro-1H-pyrazol-5-one]
- caspase activation (Difi cells): less potent but is effective
- cell growth (C6 cells [1]): can inhibit the growth
- caspase 3/7 activation (HEK293 cells [2]): only slight activation
- effects on G1 or G2/M phases (colon and glioma cells): minimal effects
- expression of AGT, AGTR1, AGTR2, GCGR, MMP9, PIK3CG, PTGS2, SCTR, TSHR [3]: elevated
- caspase activation (C6 cells [4]): effectively activate
- p-c-raf (Ser259) and map2k level (HCT116 cells [5]): increased at low concentrations and decreased at high concentrations
- effect on tested proteins (p-c-raf, map2k, AKT, p-AKT) (HEK293 cells [6]): no effect
- caspase 3/7 activation (HCT116 cells [7]): minimal effect
- p-c-raf (Ser259) and map2k level (DLD1 cells [8]): increased at low concentrations and decreased at high concentrations
- caspase 3/7 activation (DLD1 cells [9]): greatly activate
- cell cycle distribution (HEK293 cells [10]; 5μM): shifts the cell population from G1 to G2 phase
- cell death (cells in sub G0 phase) (HEK293 cells [10]): noticeable amount of cell death
- phosphorylation of AKT at serine 473 (C6 cells [11]): minor increase
- cell growth (DLD1 cells [12]): can inhibit the growth

From publication PMC10563180 (Current cancer drug targets, 2020)
